Data set [1] deals with T1, Phosphatidylinositol 4,5-bisphosphate 3-kinase catalytic subunit delta isoform (Homo sapiens, UniProt O00329).
T1 sequence (O00329 whole entry): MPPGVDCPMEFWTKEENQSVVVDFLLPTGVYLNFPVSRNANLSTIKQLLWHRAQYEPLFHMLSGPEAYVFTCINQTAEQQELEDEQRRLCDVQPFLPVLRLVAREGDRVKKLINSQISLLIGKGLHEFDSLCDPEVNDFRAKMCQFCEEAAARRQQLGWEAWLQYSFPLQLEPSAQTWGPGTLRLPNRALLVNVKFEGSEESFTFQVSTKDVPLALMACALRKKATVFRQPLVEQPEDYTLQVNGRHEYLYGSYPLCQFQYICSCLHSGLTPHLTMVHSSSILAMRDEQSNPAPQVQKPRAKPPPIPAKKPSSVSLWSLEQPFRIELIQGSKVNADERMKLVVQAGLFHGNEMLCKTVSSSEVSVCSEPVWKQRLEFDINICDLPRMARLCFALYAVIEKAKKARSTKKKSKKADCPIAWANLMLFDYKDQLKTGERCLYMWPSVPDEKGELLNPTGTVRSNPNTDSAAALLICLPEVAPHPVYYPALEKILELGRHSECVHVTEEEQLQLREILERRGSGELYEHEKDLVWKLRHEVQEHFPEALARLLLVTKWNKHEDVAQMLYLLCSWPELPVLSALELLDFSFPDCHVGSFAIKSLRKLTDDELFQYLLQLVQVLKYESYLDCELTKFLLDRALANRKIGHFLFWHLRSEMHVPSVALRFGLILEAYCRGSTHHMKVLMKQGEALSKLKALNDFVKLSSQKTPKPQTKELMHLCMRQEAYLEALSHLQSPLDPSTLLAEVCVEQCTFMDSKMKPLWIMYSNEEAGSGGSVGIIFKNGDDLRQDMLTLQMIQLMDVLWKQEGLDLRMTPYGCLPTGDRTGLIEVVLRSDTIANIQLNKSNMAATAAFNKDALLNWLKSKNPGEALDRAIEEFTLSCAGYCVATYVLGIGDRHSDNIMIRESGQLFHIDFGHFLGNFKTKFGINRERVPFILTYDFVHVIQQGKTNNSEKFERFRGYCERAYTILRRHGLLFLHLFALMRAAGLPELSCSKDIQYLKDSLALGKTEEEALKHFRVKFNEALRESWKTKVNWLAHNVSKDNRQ
The experiment in a line: Inhibition of PI3Kdelta in human whole blood assessed as reduction in anti-FCepsilonR1 mAb-stimulated basophil activation preincubated for 60 mins followed by anti-FCepsilonR1 mAb stimulation and measured after 25 mins by flow cytometry analysis. It is filed as tissue-based. On the technique in general: Flow cytometry measures light scatter and fluorescence of single cells or particles in a stream.

In data set [2] the test system is Rattus norvegicus. Nature of the data set: Antiarthritic activity in Lewis rat model of Freund's incomplete adjuvant-induced arthritis assessed as reduction in ankle swelling at 1 mg/kg, po bid administered for 7 days at 12 hrs interval starting from day 10 to day 16 post-immunization by caliper method relative to control. Set-up: scale not given: the % may be the effect or the level left. The settings on record: time 7 day. It is filed as functional. Put shortly:
(§1)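 Established collagen-induced arthritis in female Lewis rats; oral dosing twice daily for 7 days from day 10 after second immunization. Right and left ankle diameters measured by caliper daily, days 9–18; ankle diameter AUC over days 11–18 compared with arthritic vehicle group (ANOVA, p < 0.05). n = 8/treatment group.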

The nature of data set [3]: Volume of distribution at steady state in dog at 1 mg/kg, iv. The class given is ADME, organism-based, Canis lupus familiaris. The settings on record: in vivo, read-out: Vdss. An outline of the steps: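 Rats and dog received 1 mg/kg intravenously, formulated in 12% w/v Captisol in water. Volume of distribution was taken at steady state from the iv plasma profile. Three animals per dosing route.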

Data set [4] concerns the target Phosphatidylinositol 4,5-bisphosphate 3-kinase catalytic subunit beta isoform (Homo sapiens, UniProt P42338). Nature of the data set: Inhibition of PI3K p110beta in human PC-3 cells assessed as reduction in AKT phosphorylation at S473 residue measured after 2 hrs by TR-FRET analysis. The class given is cell-based. An outline of the steps:
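PC3 cells quiesced 2 h at 37 °C/5% CO2 in DMEM with 0.1% FBS/1% PSG, then plated at 25 000 cells/well onto prespotted compound dilutions and incubated 2 h. Lysates were read for Akt and phospho-Akt S473 by TR-FRET (Eu-cryptate Akt donor, d2 phospho-Akt acceptor). Data normalized to 1 μM wortmannin and DMSO controls; four-parameter fit; triplicate; geometric mean.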

Data set [5] deals with Rattus norvegicus. Nature of the data set: Antiarthritic activity in Lewis rat model of Freund's incomplete adjuvant-induced arthritis assessed as inhibition of […] bone formation at 0.3 to 3 mg/kg, po bid administered for 7 days at 12 hrs interval starting from day 10 to day 16 post-immunization by microscopic analysis relative to control. The class given is functional. Also noted: scale not given: the % may be the effect or the level left. The settings on record: dose 0.3-3 mg/kg, time 7 day. Put shortly:
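Female Lewis rats with established collagen-induced arthritis dosed orally twice daily for 7 days at 0.3, 1 and 3 mg/kg, starting day 10 after second collagen immunization. Joint histopathology scored for pannus formation, cartilage damage, bone resorption and periosteal bone formation; ED50 derived. n = 8/treatment group, n = 4 normal controls.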

Data set [6] can be described thus: In vivo inhibition of PI3Kdelta in Lewis rat model of Freund's incomplete adjuvant-induced arthritis at 0.3 mg/kg, po bid administered for 7 days at 12 hrs interval starting from day 10 to day 16 post-immunization relative to control. The note with it: 168 h, time 7 day. The class given is functional. Put shortly:
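CIA Lewis rats dosed orally twice daily for 7 days at 0.3, 1 or 3 mg/kg; blood/plasma drug levels taken on day 7, 12 h after final dose, and related to PI3Kδ inhibition at trough.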

In data set [7] the test system is Rattus norvegicus. Nature of the data set: Antiarthritic activity in Lewis rat model of Freund's incomplete adjuvant-induced arthritis assessed as reduction in ankle swelling at 0.3 mg/kg, po bid administered for 7 days at 12 hrs interval starting from day 10 to day 16 post-immunization by caliper method relative to control. The class given is functional. Also noted: scale not given: the % may be the effect or the level left. The note with it: time 7 day. An outline of the steps: as §1

Data set [8] in a line: Cmax in Lewis rat at 5 mg/kg, po administered as single dose measured at 2 hrs. The settings on record: in vivo. Also noted: route oral, dose 5 mg/kg, time 2 hrs. The class given is ADME, organism-based. Put shortly:
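Female Lewis rats given a single oral dose of 1 or 5 mg/kg; plasma concentration–time profiles determined; mean ± SD, n = 3.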

The target in data set [9] is T1, Phosphatidylinositol 4,5-bisphosphate 3-kinase catalytic subunit delta isoform. Nature of the data set: Inhibition of PI3K p110delta in human basophil assessed as reduction in anti-FCepsilonR1 mAb-induced basophil activation preincubated for 60 mins followed by anti-FCepsilonR1 mAb stimulation and measured after 25 mins in presence of 25% serum by flow cytometry analysis. The class given is tissue-based.

Data set [10] can be described thus: Terminal half life in rhesus monkey at 1 mg/kg, iv measured over 24 hrs by LC/MS/MS analysis. It is filed as ADME, organism-based, Macaca mulatta. The settings on record: in vivo, read-out: beta t1/2 (converted). Put shortly: (§2)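 Single intravenous dose of 1 mg/kg. Vehicles: rats and dogs 5% ethanol/55% PEG 400/40% water; cynomolgus monkeys 5% ethanol/22% PEG 400/73% water; rhesus monkeys 5% ethanol/25% PEG 400/70% water. Plasma concentration–time data gave Vss and iv half-life. Reported as mean ± SD, n = 3.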

The target in data set [11] is Voltage-gated inwardly rectifying potassium channel KCNH2 (Homo sapiens, UniProt Q12809). The experiment in a line: Inhibition of human ERG at 25 uM.
Data set [12] is described as follows: Terminal half life in Beagle dog at 1 mg/kg, iv measured over 24 hrs by LC/MS/MS analysis. The class given is ADME, organism-based, Canis lupus familiaris. The note with it: in vivo, read-out: beta t1/2 (converted). An outline of the steps: as §2
Data set [13] in a line: Volume of distribution at steady state in Beagle dog at 1 mg/kg, iv measured over 24 hrs by LC/MS/MS analysis. It is filed as ADME, organism-based, Canis lupus familiaris. The settings on record: in vivo, read-out: Vdss. An outline of the steps: as §2

Structures are written as SMILES.

Chain of Voltage-gated inwardly rectifying potassium channel KCNH2 (Q12809 whole entry): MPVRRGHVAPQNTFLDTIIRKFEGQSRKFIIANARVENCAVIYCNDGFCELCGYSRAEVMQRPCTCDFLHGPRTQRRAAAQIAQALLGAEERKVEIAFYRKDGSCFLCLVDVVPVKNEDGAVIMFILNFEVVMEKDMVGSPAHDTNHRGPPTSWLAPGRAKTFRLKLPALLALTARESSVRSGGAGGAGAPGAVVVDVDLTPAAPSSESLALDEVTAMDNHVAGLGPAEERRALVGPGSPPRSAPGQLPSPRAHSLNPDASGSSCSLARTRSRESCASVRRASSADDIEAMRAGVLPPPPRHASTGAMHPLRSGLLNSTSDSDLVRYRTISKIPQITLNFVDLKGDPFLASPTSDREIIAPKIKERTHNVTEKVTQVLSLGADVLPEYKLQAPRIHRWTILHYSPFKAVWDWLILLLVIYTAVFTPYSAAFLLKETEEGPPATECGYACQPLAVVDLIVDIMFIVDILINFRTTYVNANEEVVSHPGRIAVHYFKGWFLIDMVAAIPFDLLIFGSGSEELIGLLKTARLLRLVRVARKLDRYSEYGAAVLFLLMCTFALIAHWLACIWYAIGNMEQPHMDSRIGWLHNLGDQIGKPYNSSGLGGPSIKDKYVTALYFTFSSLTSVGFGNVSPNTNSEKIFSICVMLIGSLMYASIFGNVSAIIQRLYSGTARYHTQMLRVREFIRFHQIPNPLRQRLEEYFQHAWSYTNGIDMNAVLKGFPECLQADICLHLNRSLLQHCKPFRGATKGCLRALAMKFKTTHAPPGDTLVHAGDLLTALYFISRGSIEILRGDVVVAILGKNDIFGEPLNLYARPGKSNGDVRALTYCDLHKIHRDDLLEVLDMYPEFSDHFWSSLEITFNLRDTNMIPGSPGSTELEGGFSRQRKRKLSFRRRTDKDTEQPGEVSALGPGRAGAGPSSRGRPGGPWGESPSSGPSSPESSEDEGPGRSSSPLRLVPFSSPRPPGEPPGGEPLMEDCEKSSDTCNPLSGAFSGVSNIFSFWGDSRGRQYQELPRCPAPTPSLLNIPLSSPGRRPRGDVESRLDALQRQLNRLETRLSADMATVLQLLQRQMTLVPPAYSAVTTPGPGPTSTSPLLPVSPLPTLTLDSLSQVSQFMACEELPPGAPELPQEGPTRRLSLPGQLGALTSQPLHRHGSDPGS
Chain of Phosphatidylinositol 4,5-bisphosphate 3-kinase catalytic subunit beta isoform (P42338 whole entry, canonical isoform): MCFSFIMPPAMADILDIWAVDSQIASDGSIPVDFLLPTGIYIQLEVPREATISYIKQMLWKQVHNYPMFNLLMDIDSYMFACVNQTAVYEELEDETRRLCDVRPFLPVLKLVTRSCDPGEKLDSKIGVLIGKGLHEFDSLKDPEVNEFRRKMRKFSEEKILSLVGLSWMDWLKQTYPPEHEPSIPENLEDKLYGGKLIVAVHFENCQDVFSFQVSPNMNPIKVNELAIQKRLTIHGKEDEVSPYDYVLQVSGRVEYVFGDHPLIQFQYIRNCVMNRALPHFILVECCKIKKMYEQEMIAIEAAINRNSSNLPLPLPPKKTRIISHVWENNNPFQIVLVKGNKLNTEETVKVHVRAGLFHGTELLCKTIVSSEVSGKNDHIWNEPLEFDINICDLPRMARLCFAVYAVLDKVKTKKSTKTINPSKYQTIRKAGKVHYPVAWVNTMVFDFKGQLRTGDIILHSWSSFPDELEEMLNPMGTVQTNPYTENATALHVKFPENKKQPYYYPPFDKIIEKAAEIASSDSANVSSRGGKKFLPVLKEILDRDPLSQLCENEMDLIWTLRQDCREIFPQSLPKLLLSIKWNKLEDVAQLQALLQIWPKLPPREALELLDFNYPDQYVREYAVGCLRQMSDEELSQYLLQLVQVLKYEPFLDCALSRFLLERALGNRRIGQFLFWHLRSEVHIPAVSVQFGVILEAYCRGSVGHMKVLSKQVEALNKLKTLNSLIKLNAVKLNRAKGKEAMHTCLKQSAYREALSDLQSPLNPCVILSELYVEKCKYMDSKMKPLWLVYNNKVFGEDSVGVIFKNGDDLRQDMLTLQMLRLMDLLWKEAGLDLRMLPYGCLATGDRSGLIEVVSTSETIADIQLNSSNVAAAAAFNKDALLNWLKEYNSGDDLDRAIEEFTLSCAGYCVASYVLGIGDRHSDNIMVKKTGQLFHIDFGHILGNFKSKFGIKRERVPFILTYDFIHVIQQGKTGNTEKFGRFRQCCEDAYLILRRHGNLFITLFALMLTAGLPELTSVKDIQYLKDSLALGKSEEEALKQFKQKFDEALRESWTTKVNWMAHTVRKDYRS

The EC50 is the concentration needed to bring the measured effect to its halfway point. A word on the inhibition in vivo: it is the drop in the measured response relative to a control, in per cent. For orientation: Cmax means the peak of the concentration-time curve. In the case of `N#Cc1c(N)nc(N)nc1N[C@H](c1nc2c(F)ccc(Cl)c2c(=O)n1-c1cccnc1)C1CC1` [GS-9901], the values for the EC50 in data set [1], in data set [4] and in [9] were 1 nM, 42 nM and 1.3 nM, respectively. For the same compound, the values for the Activity in the data set on Rattus norvegicus [2], with Rattus norvegicus [5] and in the data set on Rattus norvegicus [7] were 67%, 48% and 31%, respectively. Further, the Vd in data set [3] and in [13] was 1.03 L/kg in each case. The inhibition in vivo at 0.3 mg/kg in [6] came out at 60%. The compound also returned a Cmax in data set [8] of 1780 nM. Also, the results for the half-life in data set [10] and in data set [12] were 2.45 h and 2.01 h, respectively. Besides, in data set [11], the “inhibition (INH)” value was “Not Active”.

The values are drawn from ChEMBL document CHEMBL4765230, “Discovery of Orally Efficacious Phosphoinositide 3-Kinase δ Inhibitors with Improved Metabolic Stability” (J Med Chem, 2016).
